This is a sample that favours compounds with a hit; in the whole collection about 1.7% have one here.
Tb MetRS inh: T. brucei MetRS inhibitors, primary screen, biochemical, luminescence. 360,000 tested, 0.4% active. AID 624268, 2012. methionyl-tRNA synthetase (Trypanosoma brucei brucei). purified T. brucei MetRS, ATP depletion, Kinase-Glo luminescence. inhibition, % at 11.9 µM;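 active = inhibition above a per-plate cutoff of the control wells' mean inhibition plus 3 SD, cut at about 5.5% in these data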;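 also: 0% = DMSO wells median and 100% = median of wells with control inhibitor compound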
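Test system – parasite MetRS enzyme · Reagent – substrates ATP, L-methionine and bulk Escherichia coli tRNA · Doses – 11.9 µM compound single dose, 0.9% DMSO · Times – 15 min enzyme-compound preincubation, 2 h reaction, 10 min detection, 25 °C · Signal – Kinase-Glo luminescence, ATP depletion format · Controls – DMSO-only wells as low control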
IDE cell activ: human IDE activators in live cells, primary screen, fluorescence polarization, HEK cells, FAbeta-B substrate; Insulin-degrading enzyme (Homo sapiens), P14735; FAbeta-B cleavage; 0% vehicle, 100% cell-free pure enzyme wells; activation, % at 5.96 µM; 340,000 tested, 0.073% active; AID 493087, 2011;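 active = activation above the mean of all tested compounds plus 3 SD, set per screening campaign, cut at about 17% in these data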
TPT1 inh: Candida albicans TPT1 enzyme inhibitors, primary screen, biochemical, fluorescence polarization. AID 1962, 2009. tRNA 2'-phosphotransferase TPT1 (Candida albicans SC5314). recombinant caTPT1, FP RNA substrate dephosphorylation. 300,000 tested, 0.81% active. inhibition, % at 5 µM;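 active = inhibition above the mean of all tested compounds plus 3 SD, set per screening campaign, cut at about 24% in these data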;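 also: plate controls were DMSO alone for no effect and ferristatin control at 100 nM for full effect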
HNF4A DNA FP: change in binding of human HNF4A to DNA, primary screen, biochemical, fluorescence polarization, FITC-DNA | activity change, % at 10 µM | Hepatocyte nuclear factor 4-alpha (Homo sapiens), P41235 | 1 h | AID 1224865, 2016 | 360,000 tested, 0.3% active; in the data active = activity change above about 30%, passing the limit was not always enough
Target sequence (P41235 whole entry, looked up): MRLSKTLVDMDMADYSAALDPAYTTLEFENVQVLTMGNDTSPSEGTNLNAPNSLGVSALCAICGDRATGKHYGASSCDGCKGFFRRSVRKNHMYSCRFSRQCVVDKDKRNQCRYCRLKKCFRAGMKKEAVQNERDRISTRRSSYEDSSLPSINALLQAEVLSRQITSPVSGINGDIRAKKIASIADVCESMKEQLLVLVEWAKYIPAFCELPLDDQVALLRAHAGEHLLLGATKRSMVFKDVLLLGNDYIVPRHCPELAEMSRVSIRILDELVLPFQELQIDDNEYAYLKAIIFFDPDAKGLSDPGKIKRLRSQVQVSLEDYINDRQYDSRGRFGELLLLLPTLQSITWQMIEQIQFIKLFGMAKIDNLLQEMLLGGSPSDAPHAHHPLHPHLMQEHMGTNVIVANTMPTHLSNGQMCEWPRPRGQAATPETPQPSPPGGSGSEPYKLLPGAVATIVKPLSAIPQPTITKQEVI
CSN deneddyl inh: inhibitors of CSN-mediated cullin deneddylation, primary screen, biochemical, fluorescence polarization, uHTS. 360,000 tested, 0.38% active. Purified CSN, SCF-Nedd8-OG deneddylation. AID 651999, 2013. inhibition, % at 12.5 µM;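 active = pattern-corrected inhibition above about 35%, with an unprinted fluorescence ratio check between 0.5 and 1.5, limit read from the data, passing the limit was not always enough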;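 also: 0% = enzyme with substrate and 100% = substrate without enzyme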
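Assay system: HEK293T-derived human Csn5 enzyme; quantity: 0.24 nM enzyme; medium: Tris/NaCl/DTT buffer, pH 7.5; also added: substrate SCFSkp2-Nedd8OG, 10 nM; doses: 12.5 µM compound; schedule: 90 min reaction at room temperature; signal: FP; read-out: % inhibition of substrate cleavage by Csn5; benchmarks: substrate-only high control, full reaction low control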
IDE cell inh: human IDE inhibitors in live cells, primary screen, fluorescence polarization, HEK cells, FAbetaB substrate. 320,000 tested, 0.41% active. FAbetaB cleavage. Insulin-degrading enzyme (Homo sapiens), P14735. inhibition, % at 5.59 µM;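 active = percent inhibition above the average of all tested compounds plus 3 SD, set per screening campaign, cut at about 16% in these data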;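 also: IDE supplied by intact live HEK cells; FP after avidin binding of uncleaved biotin substrate so inhibition keeps polarization high; 0% = DMSO wells and 100% = 60 µM reference IDE inhibitor Ii1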
Tb MetRS conf: T. brucei MetRS inhibitors, confirmation, biochemical, luminescence. inhibition, % at 11.9 µM. shares compounds with Tb MetRS inh. 1,400 tested, 93% active. T. brucei MetRS enzyme, luminescence (ATP depletion). AID 624412, 2012; in the data active = inhibition above about 7%
Jurkat tox: Jurkat T cell cytotoxicity, cytotoxicity control for T. brucei MetRS inhibitor project, luminescence, high throughput. inhibition, % at 8.3 µM. shares compounds with Tb MetRS inh. 1,400 tested, 12% active. Jurkat cells viability, ATP luminescence; in the data active = inhibition above about 15%;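 also: 0% = vehicle and 100% = reference inhibitor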
Tb MetRS inh FP: T. brucei MetRS inhibitors, orthogonal assay for T. brucei MetRS inhibitor project, biochemical, fluorescence polarization; AID 651607, 2012; purified T. brucei MetRS; inhibition, % at 11.9 µM; shares compounds with Tb MetRS inh; 1,400 tested, 44% active; in the data active = inhibition above about 17%;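 also: 0% = vehicle wells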
Numbers without * were called inactive.

For O=C(CCN(CCO)Cc1ccccc1)Nc1ccc(Br)cc1 the results were Tb MetRS inh 20.2*, IDE cell activ 7.2, TPT1 inh -0.8, HNF4A DNA FP 2.4, CSN deneddyl inh -0.9, IDE cell inh 2.2, Tb MetRS conf 39.7*, Jurkat tox 0.5 and Tb MetRS inh FP 14.7.
For O=C(CNc1cccc2ccccc12)N/N=C/c1ccc[nH]1 the results were Tb MetRS inh 9.8*, IDE cell activ 6.8, TPT1 inh 0.0, HNF4A DNA FP 2.8, CSN deneddyl inh 4.4, IDE cell inh 8.9, Tb MetRS conf 64.9*, Jurkat tox 64.4* and Tb MetRS inh FP 43.6*.
Screening Cc1ccc2nc(-c3cccc(NC(=O)c4ccco4)c3)[nH]c2c1 returned Tb MetRS inh 6.0*, IDE cell activ 1.3, TPT1 inh -4.5, HNF4A DNA FP 4.2, CSN deneddyl inh 0.3, IDE cell inh 9.9, Tb MetRS conf 9.1*, Jurkat tox 9.4 and Tb MetRS inh FP 56.3*.
Screening Cc1cccc(N2CCN(C(=O)c3ccc4nc[nH]c4c3)CC2)c1C returned Tb MetRS inh -0.2, IDE cell activ -3.2, TPT1 inh 2.3, HNF4A DNA FP -4.0, CSN deneddyl inh -0.5 and IDE cell inh 7.8.
Screening COc1ccc(NC(=O)CN(C)C(=O)c2ccc3c(c2)NC(=O)CS3)cc1 returned Tb MetRS inh 7.9*, IDE cell activ 3.7, HNF4A DNA FP 4.5, CSN deneddyl inh -1.4, IDE cell inh 2.9, Tb MetRS conf 32.7*, Jurkat tox -8.1 and Tb MetRS inh FP 6.2.
`Cc1ccc(NC(=O)CN2C(=O)NC(Cc3ccccc3)C2=O)c(Br)c1` (stereo not given) gave Tb MetRS inh 2.1, IDE cell activ 4.5, TPT1 inh -0.1, HNF4A DNA FP 1.1, CSN deneddyl inh -2.7 and IDE cell inh 6.2.
CC(C)CCNC(=O)CCCn1c(=O)[nH]c2ccc(Br)cc2c1=O was read as Tb MetRS inh 0.7, IDE cell activ 1.1, TPT1 inh -4.2, HNF4A DNA FP -0.5, CSN deneddyl inh -2.5 and IDE cell inh 1.3.
C=CCNC(=S)NNC(=O)c1ccc(=O)n(Cc2ccccc2)c1 was read as Tb MetRS inh 12.7*, TPT1 inh -3.4, HNF4A DNA FP -0.3, CSN deneddyl inh -3.1, IDE cell inh 3.5, Tb MetRS conf 23.6*, Jurkat tox 1.4 and Tb MetRS inh FP 9.1.
CC(=O)Nc1ccc2c(c1)C(=O)c1cccc(C(=O)O)c1-2 was read as Tb MetRS inh 0.1, IDE cell activ 3.1, HNF4A DNA FP 1.3 and CSN deneddyl inh -5.2.
`CCCCCCCCCC1NC(C(=O)O)Cc2c1[nH]c1ccccc21` (stereo not given) gave Tb MetRS inh 70.3*, HNF4A DNA FP 0.9, CSN deneddyl inh -1.4, Tb MetRS conf 93.0*, Jurkat tox -5.7 and Tb MetRS inh FP 73.6*.

Compound activity as filed in PubChem BioAssay.
